Results reported in ChEMBL document CHEMBL3414514, “Synthesis and pharmacological evaluation of novel bisindole derivatives bearing oximes moiety: identification of novel proapoptotic agents” (Eur J Med Chem, 2015).
Active and inactive are the calls of the source. The calls are words filed in the database; no cut-off is given here.

Columns and labels:
[1] = tested on: T-24; assay: Induction of apoptosis in human T24 cells assessed as late apoptotic cells at 20 uM after 24 hrs by annexin-V-FITC/propidium iodide staining-based flow cytometry (reference value: 2.08%); assay type: functional
[2] = Induction of apoptosis in human T24 cells assessed as caspase-9 upregulation after 24 hrs by qRT-PCR analysis; assay type: functional, cell-based; settings: T-24
Method in brief: (§1)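 T24 cells treated at […] for 24 h before RNA extraction. SYBR Green qRT-PCR with 500 nM primers: 2 min at 50 C, 10 min at 95 C, then 40 cycles of 15 s at 95 C and 1 min at 60 C. Expression by the ΔCt method against actin, normalized to untreated cells; run in triplicate.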

[3] = Induction of apoptosis in human T24 cells assessed as Bax upregulation after 24 hrs by qRT-PCR analysis; assay type: functional, cell-based; settings: T-24; method in brief: as §1
[4] = Induction of apoptosis in human T24 cells assessed as Bcl2 upregulation after 24 hrs by qRT-PCR analysis; assay type: functional, cell-based; settings: T-24; method in brief: as §1
[5] = Induction of apoptosis in human T24 cells assessed as AIF upregulation after 24 hrs by qRT-PCR analysis; assay type: functional, cell-based; settings: T-24; method in brief: as §1
[6] = Induction of apoptosis in human T24 cells assessed as AIF upregulation at IC50 after 24 hrs by qRT-PCR analysis relative to control; assay type: functional, cell-based; settings: T-24
[7] = Induction of apoptosis in human T24 cells assessed as caspase-9 upregulation at IC50 after 24 hrs by qRT-PCR analysis relative to control; assay type: functional, cell-based; settings: T-24
[8] = tested on: T-24; assay: Induction of apoptosis in human T24 cells assessed as cytochrome C accumulation in cytosol at 20 uM after 6 to 24 hrs by Western blotting analysis; assay type: functional, cell-based
[9] = tested on: T-24; assay: Induction of apoptosis in human T24 cells assessed as increase in caspase-9 protein expression at 20 uM after 6 to 24 hrs by Western blotting analysis; assay type: functional, cell-based
[10] = Cell cycle arrest in human T24 cells assessed as accumulation at G1 phase at 5 uM after 48 hrs by Rnase A/propidium iodide staining-based flow cytometry (reference value: 34.43%); assay type: functional; settings: T-24
Method in brief: (§2)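 T24 cells exposed to […] for 48 h, washed with ice-cold PBS, then fixed and permeabilized overnight in ice-cold 70% ethanol. RNase A (100 mg/mL) treatment at 37 C for 30 min, then PI staining (1 mg/mL) in the dark at 4 C for 30 min. Flow cytometry gave the percentage of cells in G1, S and G2 phase.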

[11] = Cell cycle arrest in human T24 cells assessed as accumulation at S phase at 5 uM after 48 hrs by Rnase A/propidium iodide staining-based flow cytometry (reference value: 62%); assay type: functional; settings: T-24; method in brief: as §2
[12] = Cell cycle arrest in human T24 cells assessed as accumulation at G2 phase at 10 uM after 48 hrs by Rnase A/propidium iodide staining-based flow cytometry (reference value: 3.58%); assay type: functional; settings: T-24; method in brief: as §2
[13] = Cell cycle arrest in human T24 cells assessed as accumulation at G1 phase at 20 uM after 48 hrs by Rnase A/propidium iodide staining-based flow cytometry (reference value: 34.43%); assay type: functional; settings: T-24
[14] = Cell cycle arrest in human T24 cells assessed as accumulation at S phase at 20 uM after 48 hrs by Rnase A/propidium iodide staining-based flow cytometry (reference value: 62%); assay type: functional; settings: T-24; method in brief: as §2
[15] = Cell cycle arrest in human T24 cells assessed as reduction in Cyclin D1 level after 24 hrs by Western blotting analysis; assay type: functional, cell-based; settings: T-24
Method in brief: (§3)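 T24 cells treated at […] for 24 h and lysed in ice-cold RIPA buffer with protease inhibitors and NaF. Protein measured by Bradford; 30 micrograms per lane run on 12% SDS-PAGE and transferred to PVDF. Blocked 2 h at room temperature, primary antibody overnight at 4 C, HRP secondary (1:2000) 1 h, chemiluminescence detection.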

[16] = Cell cycle arrest in human T24 cells assessed as increase in p16 level after 24 hrs by Western blotting analysis; assay type: functional, cell-based; settings: T-24; method in brief: as §3
[17] = Cell cycle arrest in human T24 cells assessed as increase in p27 level after 24 hrs by Western blotting analysis; assay type: functional, cell-based; settings: T-24; method in brief: as §3
[18] = Cell cycle arrest in human T24 cells assessed as alteration in cyclin A level at 5 to 20 uM after 24 hrs by Western blotting analysis; assay type: functional, cell-based; settings: T-24
[19] = tested on: HepG2; assay: Cytotoxicity against human HepG2 cells after 2 days by MTT assay; assay type: functional, cell-based; settings: HepG2, 48 h
Method in brief: (§4)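 Cells grown in medium with 10% heat-inactivated FBS at 37 C under 5% CO2. Compounds dissolved in medium with 1% DMSO; controls received 1% DMSO. After 2 days, MTT (10 mg/mL) added for 4 h, formazan dissolved in DMSO and absorbance read at 570/630 nm. Survival taken relative to negative control; IC50 by Bliss method (n = 5), at least three independent experiments.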

[20] = Cytotoxicity against human SPCA2 cells after 2 days by MTT assay; assay type: functional, cell-based; settings: SPCA2, 48 h; method in brief: as §4
[21] = tested on: NCI-H460; assay: Cytotoxicity against human NCI-H460 cells after 2 days by MTT assay; assay type: functional, cell-based; settings: NCI-H460, 48 h; method in brief: as §4
[22] = tested on: HUVEC; assay: Cytotoxicity against human HUVEC cells after 2 days by MTT assay; assay type: cell-based; settings: 48 h; method in brief: as §4
[23] = tested on: T-24; assay: Induction of apoptosis in human T24 cells assessed as reduction in cellular volume after 24 hrs by Hoechst 33258 staining-based fluorescence microscopic analysis relative to control; assay type: functional, cell-based
Method in brief: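 T24 cells on cover slips exposed 24 h at 5, 10 and 20 µM, with untreated cells as control. Fixed in 4% paraformaldehyde for 10 min, washed with PBS and stained with Hoechst 33258 for 5 min. Nuclei were viewed by fluorescence microscopy at 350 nm excitation and 460 nm emission.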

[24] = tested on: T-24; assay: Induction of apoptosis in human T24 cells assessed as condensed nuclei after 24 hrs by Hoechst 33258 staining-based fluorescence microscopic analysis relative to control; assay type: functional, cell-based
Method in brief: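 T24 cells on cover slips treated at […] for 24 h; untreated cells as control. Fixed in 4% paraformaldehyde for 10 min, PBS washes, Hoechst 33258 for 5 min. Nuclei imaged by fluorescence microscopy, excitation 350 nm, emission 460 nm.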

[25] = tested on: T-24; assay: Induction of apoptosis in human T24 cells assessed as membrane blebbing at 5 to 20 uM after 24 hrs by AO/EB staining-based fluorescence microscopic analysis relative to control; assay type: functional, cell-based
Method in brief: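 T24 cells seeded at 5 × 10^4 cells/mL on cover slips. Medium was replaced with fresh medium containing 10% FBS and compound at 5, 10 or 20 µM for 24 h. Cover slips were inverted onto AO/EB stain and viewed by fluorescence microscopy. Live cells score uniform green, early apoptotic green-yellow, late apoptotic orange, and necrotic orange without condensed chromatin. Untreated cells served as control.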

[26] = tested on: T-24; assay: Induction of apoptosis in human T24 cells assessed as early apoptotic cells at 5 uM after 24 hrs by annexin-V-FITC/propidium iodide staining-based flow cytometry (reference value: 2.74%); assay type: functional
[27] = tested on: T-24; assay: Induction of apoptosis in human T24 cells assessed as necrotic cells at 5 uM after 24 hrs by annexin-V-FITC/propidium iodide staining-based flow cytometry (reference value: 1.66%); assay type: functional
[28] = tested on: T-24; assay: Induction of apoptosis in human T24 cells assessed as viable cells at 5 uM after 24 hrs by annexin-V-FITC/propidium iodide staining-based flow cytometry (reference value: 93.5%); assay type: functional; settings: T-24, 24 h, read-out: Activity

Q: Which Activity [1] does the source give for `COc1ccc2c(c1)/C(=N\O)C(c1c[nH]c3ccc(OC)cc13)=N2` here?
A: 7.13%

Q: What about the Activity [2] of the same compound?
A: Dose-dependent effect

Q: And the Activity [3]?
A: Dose-dependent effect

Q: And the Activity [4]?
A: Dose-dependent effect

Q: What about the Activity [5] of the same compound?
A: Dose-dependent effect

Q: And the fold change (FC) [6]?
A: 4.47

Q: What about the fold change (FC) [7] of the same compound?
A: 27.1

Q: And the Activity [8]?
A: Active

Q: What about the Activity [9] of the same compound?
A: Active

Q: What about the Activity [10] of the same compound?
A: 45%

Q: And the Activity [11]?
A: 51.9%

Q: And the Activity [12]?
A: 5.47%

Q: And the Activity [13]?
A: 66.9%

Q: And the Activity [14]?
A: 28.4%

Q: And the Activity [15]?
A: Dose-dependent effect

Q: And the Activity [16]?
A: Dose-dependent effect

Q: And the Activity [17]?
A: Dose-dependent effect

Q: And the Activity [18]?
A: inactive

Q: What about the IC50 [19] of the same compound?
A: 9.92 µM

Q: And the IC50 [20]?
A: 7.73 µM

Q: And the IC50 [21]?
A: 9.83 µM

Q: And the IC50 [22]?
A: > 100 µM

Q: And the Activity [23]?
A: Dose-dependent effect

Q: What about the Activity [24] of the same compound?
A: Dose-dependent effect

Q: And the Activity [25]?
A: Active

Q: And the Activity [26]?
A: 6.89%

Q: What about the Activity [27] of the same compound?
A: 1.18%

Q: What about the viability at 5 µM [28] of the same compound?
A: 85.9%
